{"data": "Assay results pooled from the literature", "CHEK2": "Serine/threonine-protein kinase Chk2 (CHEK2, Homo sapiens, UniProt O96017)", "CHEK2 R145W": "Serine/threonine-protein kinase Chk2 (CHEK2, Homo sapiens, UniProt O96017, R145W)", "note": "Each line is one published result; the experiments were not run side by side."}
{"Structure (SMILES)": "CN([C@@H]1CCc2c(CC(=O)O)c3cc(S(C)(=O)=O)ccc3n2C1)S(=O)(=O)c1ccc(F)cc1", "target": "CHEK2", "observed": "cell-free assay", "method": "competition with immobilised ligand", "tested at": "1 µM", "endpoint": "remaining binding", "result": "100%"}
{"Structure (SMILES)": "COc1cc2nccc(Oc3ccc(NC(=O)Nc4ccc(F)cc4F)c(F)c3)c2cc1OC", "target": "CHEK2", "observed": "thermal stability", "method": "DSF", "tested at": "10 µM", "endpoint": "ΔTm", "result": "5 to 10 °C"}
{"Structure (SMILES)": "COc1cc(Nc2c(C#N)cnc3cc(OCCCN4CCN(C)CC4)c(OC)cc23)c(Cl)cc1Cl", "target": "CHEK2", "observed": "cell-free assay", "tested at": "0.5 µM", "endpoint": "remaining signal", "result": "21.7%"}
{"Structure (SMILES)": "C[C@H](c1ccc(F)cc1)N(Cc1cccc(C(=O)O)c1)C(=O)c1cnc2ccccc2c1", "target": "CHEK2", "observed": "cell-free assay", "method": "competition with immobilised ligand", "tested at": "1 µM", "endpoint": "remaining binding", "result": "91%"}
{"Structure (SMILES)": "Cc1cc(NC(=O)c2cccc3cc(-c4cccc5[nH]nc(N)c45)ccc23)ccc1F", "target": "CHEK2 R145W", "observed": "enzyme activity", "mode": "inhibitor", "tested at": "0.1 µM", "endpoint": "activity vs control", "result": "99%"}
{"Structure (SMILES)": "CNC(=O)c1cc(Oc2ccc(NC(=O)Nc3ccc(Cl)c(C(F)(F)F)c3)cc2)ccn1", "target": "CHEK2", "observed": "enzyme activity", "mode": "inhibitor", "tested at": "10 µM", "endpoint": "inhibition", "result": "6%"}
{"Structure (SMILES)": "O=C(N1CCS(=O)(=O)CC1)N1C[C@H](c2ccc(OC(F)(F)F)cc2)C[C@H](c2nc(C3CC3)no2)C1", "target": "CHEK2", "observed": "cell-free assay", "method": "competition with immobilised ligand", "tested at": "1 µM", "endpoint": "remaining binding", "result": "100%"}
{"Structure (SMILES)": "O=C1Nc2ccc(Cl)cc2C1=Cc1cc(Cl)c(O)c(Cl)c1", "target": "CHEK2", "observed": "cell-free assay", "tested at": "0.5 µM", "endpoint": "remaining signal", "result": "70.2%"}
{"Structure (SMILES)": "CO[C@@H](C)c1c(Nc2ccc([C@H](N(C)C(=O)C3CCS(=O)(=O)CC3)C(F)(F)F)cc2)cnc2cc(Cl)nn12", "target": "CHEK2", "observed": "cell-free assay", "method": "competition with immobilised ligand", "tested at": "1 µM", "endpoint": "remaining binding", "result": "90%"}
{"Structure (SMILES)": "CN(C)C1CCN(CC#Cc2nn(C3CCCC3)c3nc(NCc4ccccc4)ncc23)C1 (stereo not drawn)", "target": "CHEK2", "observed": "enzyme activity", "mode": "inhibitor", "method": "FRET", "tested at": "0.1 µM", "endpoint": "inhibition", "result": "6%"}
{"Structure (SMILES)": "CCC1(CC)NC(=O)c2c(c3ccc(Cl)c(Cl)c3n2C)C1C#N (stereo not drawn)", "target": "CHEK2", "observed": "thermal stability", "method": "DSF", "tested at": "10 µM", "endpoint": "ΔTm", "result": "-0.2 °C"}
{"Structure (SMILES)": "Cc1ccc(Nc2nccc(N(C)c3ccc4c(C)n(C)nc4c3)n2)cc1S(N)(=O)=O", "target": "CHEK2 R145W", "observed": "enzyme activity", "mode": "inhibitor", "tested at": "10 µM", "endpoint": "inhibition", "result": "28%"}
{"Structure (SMILES)": "Cn1c2c(c3ccccc31)C(C#N)C(C)(C)NC2=O (stereo not drawn)", "target": "CHEK2", "observed": "thermal stability", "method": "DSF", "tested at": "10 µM", "endpoint": "ΔTm", "result": "0.8 °C"}
{"Structure (SMILES)": "Oc1cccc(-c2nc(N3CCOCC3)c3oc4ncccc4c3n2)c1", "target": "CHEK2", "observed": "cell-free assay", "tested at": "0.5 µM", "endpoint": "remaining signal", "result": "90.4%"}
{"Structure (SMILES)": "Cc1ccc(NC(=O)c2ccc(C)c(C(F)(F)F)c2)cc1C#Cc1nn(C2CCC(O)CC2)c2ncnc(N)c12 (stereo not drawn)", "target": "CHEK2", "observed": "cell-free assay", "tested at": "10 µM", "endpoint": "remaining signal", "result": "111%"}
{"Structure (SMILES)": "Cc1ccc(C(=O)NCc2ccsc2)cc1C#Cc1cn(C(C)C)c2ncnc(N)c12", "target": "CHEK2", "observed": "enzyme activity", "mode": "inhibitor", "tested at": "1 µM", "endpoint": "activity vs control", "result": "109%"}
{"Structure (SMILES)": "Cc1ccc(NC(=O)c2ccc(CN3CCN(C)CC3)cc2)cc1Nc1nc(-c2cccnc2)cs1", "target": "CHEK2", "observed": "cell-free assay", "tested at": "0.5 µM", "endpoint": "remaining signal", "result": "101%"}
{"Structure (SMILES)": "CN(C)CC#Cc1ccc(OCCCc2sc(N3CCc4cccc(C(=O)Nc5nc6ccccc6s5)c4C3)nc2C(=O)O)c(F)c1", "target": "CHEK2", "observed": "cell-free assay", "method": "competition with immobilised ligand", "tested at": "1 µM", "endpoint": "remaining binding", "result": "100%"}
{"Structure (SMILES)": "Cn1c2c(Cl)c(Cl)ccc2c2cc(N)[nH]c(=O)c21", "target": "CHEK2", "observed": "thermal stability", "method": "DSF", "tested at": "10 µM", "endpoint": "ΔTm", "result": "0.1 °C"}
{"Structure (SMILES)": "CCN(CC)CCNC(=O)c1c(C)[nH]c(/C=C2\\C(=O)Nc3ccc(F)cc32)c1C", "target": "CHEK2", "observed": "cell-free assay", "tested at": "0.5 µM", "endpoint": "remaining signal", "result": "7.13%"}
{"Structure (SMILES)": "CCOCCn1cc(C(=O)Nc2ccc(-n3nc(-c4cccnc4)cc3C(F)(F)F)cn2)ccc1=O", "target": "CHEK2", "observed": "cell-free assay", "method": "competition with immobilised ligand", "tested at": "1 µM", "endpoint": "remaining binding", "result": "0%"}
{"Structure (SMILES)": "Cn1c2c(c3ccc(Cl)c(Cl)c31)C(C#N)C(C)(C)NC2=O (stereo not drawn)", "target": "CHEK2", "observed": "thermal stability", "method": "DSF", "tested at": "10 µM", "endpoint": "ΔTm", "result": "0.2 °C"}
{"Structure (SMILES)": "COc1cc(/C=C/C(=O)CC(=O)/C=C/c2ccc(O)c(OC)c2)ccc1O", "target": "CHEK2", "observed": "enzyme activity", "mode": "inhibitor", "tested at": "1 µM", "endpoint": "activity vs control", "result": "68%"}
{"Structure (SMILES)": "CC(=O)N1CCC(c2ccc(C(=O)NC3=NCCN3)cc2C(F)(F)F)CC1", "target": "CHEK2", "observed": "cell-free assay", "method": "competition with immobilised ligand", "tested at": "1 µM", "endpoint": "remaining binding", "result": "100%"}
{"Structure (SMILES)": "CCN1CCC2(CC1)NC(=O)c1c(c3ccc(Cl)c(Cl)c3n1C)C2C#N (racemic)", "target": "CHEK2", "observed": "thermal stability", "method": "DSF", "tested at": "10 µM", "endpoint": "ΔTm", "result": "-0.2 °C"}
{"Structure (SMILES)": "Cc1noc([C@H]2C[C@@H](c3ccc(C(F)(F)F)cc3)CN(C(=O)N3CCS(=O)(=O)C3)C2)n1", "target": "CHEK2", "observed": "cell-free assay", "method": "competition with immobilised ligand", "tested at": "1 µM", "endpoint": "remaining binding", "result": "100%"}
{"Structure (SMILES)": "CC1(C)NC(=O)c2[nH]c3c(Cl)c(Cl)ccc3c2C1C#N (stereo not drawn)", "target": "CHEK2", "observed": "thermal stability", "method": "DSF", "tested at": "10 µM", "endpoint": "ΔTm", "result": "-0.1 °C"}
